# ChEMBL document CHEMBL1155493, “Synthesis of new cis-fused tetrahydrochromeno[4,3-b]quinolines and their antiproliferative activity studies against MDA-MB-231 and MCF-7 breast cancer cell lines” (Bioorg Med Chem Lett, 2010)
# Key:
# MDA-MB-231 = assay: Antiproliferative activity against human MDA-MB-231 cells by MTT assay; format: functional, cell-based
# Procedure, shortened: (§1)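 MTT read-out following an earlier published protocol; IC50 values reported, with tamoxifen as the reference compound.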
# MCF7 = assay: Antiproliferative activity against human MCF7 cells by MTT assay; format: functional, cell-based; procedure, shortened: as §1
Structure (SMILES),IC50 (MDA-MB-231),IC50 (MCF7)
Cc1coc2c3c(ccc2c1=O)OC[C@H]1[C@@H]3Nc2cc3ccccc3cc2C1(C)C,9.4 µM,9 µM
Cc1coc2c3c(ccc2c1=O)OC[C@H]1[C@@H]3Nc2ccccc2C1(C)C,93.8 µM,9.6 µM
Cc1ccc2c(c1)C(C)(C)[C@H]1COc3ccc4c(=O)c(C)coc4c3[C@H]1N2,> 100 µM,10.2 µM
Cc1ccc2c(c1)C(C)(C)[C@H]1COc3ccc4c(=O)c(-c5ccccc5)c(C)oc4c3[C@H]1N2,> 100 µM,10 µM
Cc1ccc2c(c1)C(C)(C)[C@H]1COc3ccc4c(=O)c(C)c(C)oc4c3[C@H]1N2,> 100 µM,94.3 µM
Cc1oc2c3c(ccc2c(=O)c1-c1ccccc1)OC[C@H]1[C@@H]3Nc2ccccc2C1(C)C,> 100 µM,> 100 µM
CC/C(=C(\c1ccccc1)c1ccc(OCCN(C)C)cc1)c1ccccc1 [TAMOXIFEN],0.66 µM,1 µM
Cc1oc2c3c(ccc2c(=O)c1C)OC[C@H]1[C@@H]3Nc2ccccc2C1(C)C,> 100 µM,> 100 µM
Cc1oc2c3c(ccc2c(=O)c1C)OC[C@H]1[C@@H]3Nc2cc3ccccc3cc2C1(C)C,> 100 µM,> 100 µM
COc1ccc2c(c1)C(C)(C)[C@H]1COc3ccc4c(=O)c(C)c(C)oc4c3[C@H]1N2,> 100 µM,> 100 µM
